Experimental data published in ChEMBL document CHEMBL2203008, “Photoaffinity labeling of Ras converting enzyme using peptide substrates that incorporate benzoylphenylalanine (Bpa) residues: improved labeling and structural implications” (Bioorg Med Chem, 2011).
Each block holds one molecule with its values, some of them ahead of it. Calls of active or inactive are those of the source. The calls are words filed in the database; no cut-off is given here. Starred links: 1 amine or outer side, 2 acyl side, 3 side chain; linkers in the order of their positions; H or OH if unused. Non-standard residues stand in square brackets, D forms with d. Residues, ends and D or L forms follow the SMILES beside them. *: point of attachment. X5 = O=C1N[C@H]2[C@H](CS[C@H]2CCCCC(=O)OCCOCCOCCN([C@@H](Cc2ccc(C(=O)c3ccccc3)cc2)C(=O)[*:2])[*:1])N1; X1 = NCCCC[C@@H](C(=O)[*:2])N(CCOCCOCCOC(=O)CCCC[C@@H]1SC[C@@H]2NC(=O)N[C@@H]21)[*:1]; Lys(Dde) = CC(NCCCC[C@H](N)C(=O)O)=C1C(=O)CC(C)(C)CC1=O; X4 = O=C1N[C@H]2[C@H](CS[C@H]2CCCCC(=O)OCCOCCOCCOCN*)N1; X2 = C/C(=C\C*)CC/C=C(\C)COCc1cccc(C(=O)c2ccccc2)c1; Bpa = N[C@@H](Cc1ccc(C(=O)c2ccccc2)cc1)C(=O)O; Dnp = O=[N+]([O-])c1ccc(*)c([N+](=O)[O-])c1; X3 = C/C(=C\C*)COCc1cccc(C(=O)c2ccccc2)c1; Farnesyl = CC(C)=CCC/C(C)=C/CC/C(C)=C/C*; Suc = O=C(CCC(=O)[*:2])[*:1]; 2Abz = Nc1ccccc1C(=O)O

Experiments:
Saccharomyces cerevisiae [1] = assay: Ratio of Vmax to Km for Rce1p in yeast membrane assessed as release of -K(Dnp)IM tripeptide measured per mg protein by fluorescence-based proteolytic assay; assay type: cell membranes
Procedure, shortened: (§1)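 Enzyme was carbonate-washed membranes from S. cerevisiae overexpressing HA-tagged yeast Rce1p as the sole CAAX protease. Membranes were preincubated 10 min at 30 °C, then added to the Abz/Dnp fluorogenic farnesyl peptide: 10 concentrations, 0–45 or 0–50 μM final, 0.25 mg/mL membrane protein, Hepes/MgCl2 pH 7.5. Fluorescence (340/420 nm) was read every 30–60 s for 1 h at 30 °C. RFU were converted to product using a trypsin standard curve to give KM and Vmax. Runs were done in two or five replicates.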

Saccharomyces cerevisiae [2] = assay: Activity of Rce1p in yeast membrane assessed as release of -K(Dnp)IM tripeptide measured per mg protein by fluorescence-based proteolytic assay; assay type: cell membranes; procedure, shortened: as §1
Saccharomyces cerevisiae [3] = assay: Binding affinity to Rce1p in yeast membrane at 15 uM measured 20 mins post irradiation by pull-down-Western blot analysis; assay type: cell membranes
Procedure, shortened: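 Biotinylated probes at 15 μM were mixed with membranes (0.25 μg/μL) from the RCE1-HA rce1Δ ste24Δ yeast strain in 100 mM Hepes, 5 mM MgCl2, pH 7.5. Samples were irradiated at 2537 Å for 20 min at 4 °C. Protein was precipitated and pulled down on streptavidin for 4 h at 4 °C, then separated by 12% SDS-PAGE. Detection was by anti-HA Western blot with ECL, followed by densitometry.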

Saccharomyces cerevisiae [4] = assay: Binding affinity to Rce1p in yeast membrane at 15 uM after 30 mins by Western blot analysis; assay type: cell membranes
Procedure, shortened: (§2)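 Probe at 15 μM was irradiated at 2537 Å for 30 min at 4 °C in Hepes/MgCl2 pH 7.5, or left unirradiated. Membranes (0.25 μg/μL) came from RCE1-HA or Rce1p-lacking (rce1Δ ste24Δ) yeast strains. This was followed by streptavidin pull-down, SDS-PAGE and anti-HA Western blot with ECL detection.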

Saccharomyces cerevisiae [5] = assay: Binding affinity to rce1/ste24-deficient yeast cell membrane at 15 uM measured 30 mins post irradiation by Western blot analysis; procedure, shortened: as §2
Saccharomyces cerevisiae [6] = assay: Binding affinity to Rce1p in yeast membrane at 15 uM measured 30 mins post irradiation by time-course experiment; assay type: cell membranes
Procedure, shortened: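 Time course: RCE1-HA membranes (0.25 μg/μL) were irradiated at 2537 Å and 4 °C with 15 μM probe for 10–60 min, in 100 mM Hepes, 5 mM MgCl2, pH 7.5. Labelled protein was taken through streptavidin pull-down, SDS-PAGE and anti-HA Western blotting.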

Saccharomyces cerevisiae [7] = assay: Activity of Rce1p in yeast membrane assessed as formation of Biotin-PEG3-KSK-Bpa-KC(Fr) at 20 uM after 4 hrs by RP-HPLC analysis; assay type: cell membranes
Procedure, shortened: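 Probe diluted to 20 or 40 μM in 100 mM Hepes, 5 mM MgCl2, pH 7.5. Carbonate-washed yeast membranes containing Rce1p were added to 0.25 mg/mL total protein and incubated at 35 °C for about 4 h. Material was cleaned up on C18 reversed-phase cartridges and analysed by C18 RP-HPLC with diode-array detection at 220 and 349 nm. Product identity was checked by ESI-MS/MS.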

Saccharomyces cerevisiae [8] = assay: Competitive binding affinity to Rce1p active site in yeast membrane at 15 uM measured 30 mins post irradiation by Western blot analysis in presence of 50 uM Abz-KSKTKC(Fr)K(Dnp)IM; assay type: cell membranes
Procedure, shortened: (§3)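 RCE1-HA membranes (0.25 μg/μL) were irradiated at 2537 Å with 15 μM probe for 30 min at 4 °C. The non-photoreactive farnesylated substrate was present at 50 or 100 μM, in Hepes/MgCl2 pH 7.5. Samples were taken through streptavidin pull-down, SDS-PAGE, anti-HA Western blot with ECL, and densitometry across four replicate experiments.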

Saccharomyces cerevisiae [9] = assay: Binding affinity to rce1/ste24-deficient yeast cell membrane at 15 uM after 30 mins by Western blot analysis; procedure, shortened: as §2
Saccharomyces cerevisiae [10] = assay: Competitive binding affinity to Rce1p active site in yeast membrane at 15 uM measured 30 mins post irradiation by Western blot analysis in presence of 100 uM Abz-KSKTKC(Fr)K(Dnp)IM; assay type: cell membranes; procedure, shortened: as §3
Saccharomyces cerevisiae [11] = assay: Binding affinity to Rce1p in yeast membrane at 15 uM measured 30 mins post irradiation by Western blot analysis; assay type: cell membranes; procedure, shortened: as §2

Activity (Saccharomyces cerevisiae [3]): Active
Activity (Saccharomyces cerevisiae [4]): inactive
Activity (Saccharomyces cerevisiae [5]): inactive
Activity (Saccharomyces cerevisiae [6]): Active
Activity (Saccharomyces cerevisiae [7]): Active
Activity (Saccharomyces cerevisiae [8]): 84%
Activity (Saccharomyces cerevisiae [9]): inactive
Activity (Saccharomyces cerevisiae [10]): 7%
Activity (Saccharomyces cerevisiae [11]): Active
SMILES: CC[C@H](C)[C@H](NC(=O)[C@@H](NC(=O)[C@H](CSC/C=C(\C)CC/C=C(\C)CCC=C(C)C)NC(=O)[C@H](CCCCN)NC(=O)[C@H](Cc1ccc(C(=O)c2ccccc2)cc1)NC(=O)[C@H](CCCCN)NC(=O)[C@H](CO)NC(=O)[C@H](CCCCN)NCCOCCOCCOC(=O)CCCC[C@@H]1SC[C@@H]2NC(=O)N[C@@H]21)C(C)C)C(=O)N[C@@H](CCSC)C(=O)O (H-[X1]SK[Bpa]KC(Farnesyl)VIM-OH)

Activity (Saccharomyces cerevisiae [3]): Active
SMILES: CC[C@H](C)[C@H](NC(=O)[C@@H](NC(=O)[C@H](CSC/C=C(\C)CC/C=C(\C)CCC=C(C)C)NC(=O)[C@H](CCCCN)NC(=O)[C@@H](NC(=O)[C@H](Cc1ccc(C(=O)c2ccccc2)cc1)NC(=O)[C@H](CO)NC(=O)[C@H](CCCCN)NCCOCCOCCOC(=O)CCCC[C@@H]1SC[C@@H]2NC(=O)N[C@@H]21)[C@@H](C)O)C(C)C)C(=O)N[C@@H](CCSC)C(=O)O (H-[X1]S[Bpa]TKC(Farnesyl)VIM-OH)

Activity (Saccharomyces cerevisiae [3]): Active
SMILES: CC[C@H](C)[C@H](NC(=O)[C@@H](NC(=O)[C@H](CSC/C=C(\C)CC/C=C(\C)CCC=C(C)C)NC(=O)[C@H](CCCCN)NC(=O)[C@@H](NC(=O)[C@H](CCCCN)NC(=O)[C@H](Cc1ccc(C(=O)c2ccccc2)cc1)NC(=O)[C@H](CCCCN)NCCOCCOCCOC(=O)CCCC[C@@H]1SC[C@@H]2NC(=O)N[C@@H]21)[C@@H](C)O)C(C)C)C(=O)N[C@@H](CCSC)C(=O)O (H-[X1][Bpa]KTKC(Farnesyl)VIM-OH)

Activity (Saccharomyces cerevisiae [3]): Active
SMILES: CC[C@H](C)[C@H](NC(=O)[C@@H](NC(=O)[C@H](CSC/C=C(\C)CC/C=C(\C)CCC=C(C)C)NC(=O)[C@H](CCCCN)NC(=O)[C@@H](NC(=O)[C@H](CCCCN)NC(=O)[C@H](CO)NC(=O)[C@H](Cc1ccc(C(=O)c2ccccc2)cc1)NCCOCCOCCOC(=O)CCCC[C@@H]1SC[C@@H]2NC(=O)N[C@@H]21)[C@@H](C)O)C(C)C)C(=O)N[C@@H](CCSC)C(=O)O (H-[X5]SKTKC(Farnesyl)VIM-OH)

The remaining lines, values behind:

SMILES: CC[C@H](C)[C@H](NC(=O)[C@H](CCCCNc1ccc([N+](=O)[O-])cc1[N+](=O)[O-])NC(=O)[C@H](CSC/C=C(\C)CC/C=C(\C)CCC=C(C)C)NC(=O)[C@H](CCCCN)NC(=O)[C@@H](NC(=O)[C@H](CCCCN)NC(=O)[C@H](CO)NC(=O)[C@H](CCCCN)NC(=O)c1ccccc1N)[C@@H](C)O)C(=O)N[C@@H](CCSC)C(=O)O (H-[2Abz]KSKTKC(Farnesyl)K(Dnp)IM-OH)
Vmax/Km (Saccharomyces cerevisiae [1]): 8.6 ×10⁻⁴ L/min
Km (Saccharomyces cerevisiae [2]): 6.4 µM
Vmax (Saccharomyces cerevisiae [2]): 5.6 nmol/min/mg

SMILES: CC[C@H](C)[C@H](NC(=O)[C@H](CCCCNc1ccc([N+](=O)[O-])cc1[N+](=O)[O-])NC(=O)[C@H](CSC/C=C(\C)COCc1cccc(C(=O)c2ccccc2)c1)NC(=O)[C@H](CCCCN)NC(=O)[C@@H](NC(=O)[C@H](CCCCN)NC(=O)[C@H](CO)NC(=O)[C@H](CCCCN)NC(=O)c1ccccc1N)[C@@H](C)O)C(=O)N[C@@H](CCSC)C(=O)O (H-[2Abz]KSKTKC(X3)K(Dnp)IM-OH)
Vmax/Km (Saccharomyces cerevisiae [1]): 4.8 ×10⁻⁵ L/min
Km (Saccharomyces cerevisiae [2]): 1.9 µM
Vmax (Saccharomyces cerevisiae [2]): 0.093 nmol/min/mg

SMILES: CC[C@H](C)[C@H](NC(=O)[C@H](CCCCNc1ccc([N+](=O)[O-])cc1[N+](=O)[O-])NC(=O)[C@H](CSC/C=C(\C)CC/C=C(\C)COCc1cccc(C(=O)c2ccccc2)c1)NC(=O)[C@H](CCCCN)NC(=O)[C@@H](NC(=O)[C@H](CCCCN)NC(=O)[C@H](CO)NC(=O)[C@H](CCCCN)NC(=O)[C@H](CCCCNC(C)=C1C(=O)CC(C)(C)CC1=O)NC(=O)CCC(=O)NCOCCOCCOCCOC(=O)CCCC[C@@H]1SC[C@@H]2NC(=O)N[C@@H]21)[C@@H](C)O)C(=O)N[C@@H](CCSC)C(=O)O ({X4-Suc}-[Lys(Dde)]KSKTKC(X2)K(Dnp)IM-OH)
Activity (Saccharomyces cerevisiae [3]): Active

SMILES: CC[C@H](C)[C@H](NC(=O)[C@H](CCCCNc1ccc([N+](=O)[O-])cc1[N+](=O)[O-])NC(=O)[C@H](CSC/C=C(\C)COCc1cccc(C(=O)c2ccccc2)c1)NC(=O)[C@H](CCCCN)NC(=O)[C@@H](NC(=O)[C@H](CCCCN)NC(=O)[C@H](CO)NC(=O)[C@H](CCCCN)NC(=O)[C@H](CCCCNC(C)=C1C(=O)CC(C)(C)CC1=O)NC(=O)CCC(=O)NCOCCOCCOCCOC(=O)CCCC[C@@H]1SC[C@@H]2NC(=O)N[C@@H]21)[C@@H](C)O)C(=O)N[C@@H](CCSC)C(=O)O ({X4-Suc}-[Lys(Dde)]KSKTKC(X3)K(Dnp)IM-OH)
Activity (Saccharomyces cerevisiae [3]): Active
